ChEMBL document CHEMBL6134775, “Breaking boundaries in diabetic nephropathy treatment: design and synthesis of novel steroidal SGLT2 inhibitors” (RSC Med Chem, 2025)
One block for each compound: values may come before it. Activity calls are given as the source filed them. The rule behind the calls is not given here.

Key:
NRK-52E [1] = test: Cytotoxicity against rat NRK-52E cells assessed as reduction in cell viability at 1 to 50 uM pretreated with 33 mM glucose for 6 hrs followed by compound addition and measured after 24 hrs by Alamar blue dye based microplate reader analysis; type: toxicity; settings: dose 1-50 µM
Outline: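 Alamar blue assay in NRK-52E cells grown in high-glucose DMEM with 10% FBS at 37 °C, 5% CO2. At 80-90% confluency, cells got 33 mM glucose for 6 h, then compound at 1-50 μM (vehicle 0.1% DMSO + 1XPBS) for 24 h. Dye incubation 4 h; OD read at 570 and 600 nm. Viability expressed as the absorbance ratio to the vehicle control.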

[2] = target: T1, Sodium/glucose cotransporter 2 (Rattus norvegicus, UniProt P53792); test: Inhibition of SGLT2-mediated glucose uptake in rat NRK-52E cells assessed as reduction in glucose uptake preincubated with 33 mM glucose for 6 hrs followed by compound addition and measured after 24 hrs by fluorescence based microplate reader analysis; type: cell-based
T1 sequence (P53792 whole entry): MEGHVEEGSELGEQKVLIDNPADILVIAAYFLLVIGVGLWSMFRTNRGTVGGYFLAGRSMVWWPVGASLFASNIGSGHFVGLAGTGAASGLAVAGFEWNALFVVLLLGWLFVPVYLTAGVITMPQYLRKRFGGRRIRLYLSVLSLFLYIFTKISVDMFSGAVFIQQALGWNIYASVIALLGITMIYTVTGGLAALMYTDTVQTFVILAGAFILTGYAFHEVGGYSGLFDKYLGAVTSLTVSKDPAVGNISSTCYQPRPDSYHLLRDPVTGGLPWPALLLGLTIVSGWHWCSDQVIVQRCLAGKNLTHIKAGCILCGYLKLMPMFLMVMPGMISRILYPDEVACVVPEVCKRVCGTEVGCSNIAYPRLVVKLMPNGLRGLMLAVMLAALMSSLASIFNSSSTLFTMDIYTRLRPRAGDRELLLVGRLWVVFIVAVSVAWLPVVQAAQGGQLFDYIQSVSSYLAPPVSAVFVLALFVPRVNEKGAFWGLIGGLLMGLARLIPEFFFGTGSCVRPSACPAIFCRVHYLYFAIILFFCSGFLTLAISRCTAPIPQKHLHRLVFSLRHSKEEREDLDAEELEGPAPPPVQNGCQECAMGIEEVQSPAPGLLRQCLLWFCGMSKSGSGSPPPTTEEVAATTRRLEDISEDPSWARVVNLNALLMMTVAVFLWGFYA
Outline: (§1)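 6-NBDG uptake in NRK-52E cells seeded at 1×10^4/well, exposed to 33 mM glucose for 6 h, then to compound (1, 5, 10 μM; dose series 100 nM-10 μM; vehicle 0.1% DMSO + 1XPBS) for 24 h. Cells were rinsed in Na+-free buffer and given 20 μM 6-NBDG in Na+ or Na+-free HEPES buffer (pH 7.4) for 20 min at 37 °C. After lysis in 1% Triton X (pH 10) plus DMSO, fluorescence was read at 470/540 nm. Results are fold change vs control; n = 3.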

[3] = target: T2, Sodium/glucose cotransporter 2 (Rattus norvegicus) (UniProt P53792); test: Inhibition of SGLT2-mediated glucose uptake in rat NRK-52E cells assessed as reduction in glucose uptake at 1 to 10 uM preincubated with 33 mM glucose for 6 hrs followed by compound addition and measured after 24 hrs by fluorescence based microplate reader analysis; type: cell-based; settings: dose 1-10 µM; outline: as §1
T2 sequence (whole entry): T1 sequence (P53792 whole entry)

[4] = target: T2, Sodium/glucose cotransporter 2 (Rattus norvegicus); test: Inhibition of SGLT2-mediated glucose uptake in rat NRK-52E cells assessed as fold decrease in reduction of glucose uptake at 1 uM preincubated with 33 mM glucose for 6 hrs followed by compound addition and measured after 24 hrs by fluorescence based microplate reader analysis relative to glucose alone; type: cell-based; outline: as §1
[5] = target: T2, Sodium/glucose cotransporter 2 (Rattus norvegicus); test: Inhibition of SGLT2-mediated glucose uptake in rat NRK-52E cells assessed as reduction in glucose uptake by measuring fold change at 500 nM preincubated with 33 mM glucose for 6 hrs followed by compound addition and measured after 24 hrs by fluorescence based microplate reader analysis; type: cell-based; outline: as §1
NRK-52E [6] = test: Downregulation of SGLT2 protein expression in glucose-induced rat NRK-52E cells at 1 to 5 uM by Western blotting analysis; type: functional, cell-based; settings: dose 1-5 µM
Outline: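 NRK-52E cells got 33 mM glucose for 6 h, then compound for 24 h, and were lysed in RIPA with protease/phosphatase inhibitors; protein was measured by BCA. Samples of about 20-30 μg were run on 10% SDS-PAGE and transferred to nitrocellulose. Blots were blocked in 1% BSA, probed with anti-SGLT2 (1:1000) overnight at 4 °C, then HRP anti-rabbit (1:1000) for 2 h, and detected by ECL with densitometry. β-actin served as loading control; three repeats.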

NRK-52E [7] = test: Effect of SGLT1 protein expression in glucose-induced rat NRK-52E cells at 1 to 5 uM by Western blotting analysis; type: functional, cell-based; settings: dose 1-5 µM
NRK-52E [8] = test: Inhibition of ROS generation in rat NRK-52E cells assessed as reduction in intracellular ROS generation at […] preincubated with glucose for 6 hrs followed by compound addition and measured after 24 hrs by DCFDA staining based spectrofluorometric analysis relative to glucose alone; type: functional, cell-based
Outline: (§2)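 NRK-52E cells in 24-well plates got 33 mM glucose for 6 h, then compound at 100 nM-10 μM (vehicle 0.1% DMSO + 1XPBS) for 24 h. Cells were loaded with 10 μM H2DCFDA for 30 min at 37 °C in the dark, lysed with 1% Triton X-100 and DMSO. Fluorescence was read at 480/530 nm in triplicate; the glucose-only signal was set as 100%.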

Mitochondrial membrane = test: Restoration of mitochondrial membrane depolarization in glucose induced rat NRK-52E cells assessed as increase in green fluorescence intensity at […] pretreated with glucose for 6 hrs followed by compound addition and measured after 24 hrs by rhodamine-123 staining based cytofluorimetric analysis; type: cell membranes
Outline: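 NRK-52E cells (2×10^5/well) received 33 mM glucose for 6 h, then compound at 500 nM, 1 or 5 μM for 24 h. They were stained with 200 ng/mL rhodamine 123 for 30 min at 37 °C, washed, and analysed by flow cytometry.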

NRK-52E [9] = test: Downregulation of NOX-4 expression in glucose induced rat NRK-52E cells at 1 to 5 uM by Western blotting analysis; type: functional, cell-based; settings: dose 1-5 µM
NRK-52E [10] = test: Inhibition of NF-kappaB activation in glucose induced rat NRK-52E cells at 0.005 to 5 uM by Western blotting analysis; type: cell-based; settings: dose 0.005-5 µM
NRK-52E [11] = test: Downregulation of IL-6 expression in glucose induced rat NRK-52E cells at 0.005 to 5 uM by Western blotting analysis; type: functional, cell-based; settings: dose 0.005-5 µM
NRK-52E [12] = test: Downregulation of TGF-beta1 expression in glucose induced rat NRK-52E cells at 0.005 to 5 uM by Western blotting analysis; type: functional, cell-based; settings: dose 0.005-5 µM
NRK-52E [13] = test: Inhibition of fibronectin expression in glucose induced rat NRK-52E cells at 0.005 to 5 uM by Western blotting analysis; type: functional, cell-based; settings: dose 0.005-5 µM
NRK-52E [14] = test: Inhibition of collagen-IV expression in glucose induced rat NRK-52E cells at 0.005 to 5 uM by Western blotting analysis; type: functional, cell-based; settings: dose 0.005-5 µM
NRK-52E [15] = test: Inhibition of ROS generation in rat NRK-52E cells assessed as reduction in intracellular ROS generation at 0.25 to 10 uM preincubated with glucose for 6 hrs followed by compound addition and measured after 24 hrs by DCFDA staining based spectrofluorometric analysis; type: functional, cell-based; settings: dose 0.25-10 µM; outline: as §2
NRK-52E [16] = test: Induction of AMPK phosphorylation in glucose induced rat NRK-52E cells at 1 to 5 uM by Western blotting analysis; type: cell-based; settings: filed as activator, dose 1-5 µM

SMILES: C[C@]12CC[C@H](O)CC1=CC[C@@H]1[C@@H]2CC[C@]2(C)c3c(cnc4cc(-c5ccc(Cl)cc5)nn34)C[C@@H]12
- Activity (NRK-52E [1]): Non-toxic

SMILES: C[C@]12CC[C@H](O)CC1=CC[C@@H]1[C@@H]2CC[C@]2(C)c3c(cnc4nc5c(Cl)cccc5n34)C[C@@H]12
- Activity (NRK-52E [1]): Non-toxic

SMILES: C[C@]12CC[C@H](O)CC1=CC[C@@H]1[C@@H]2CC[C@]2(C)c3c(cnc4cc(-c5ccccc5)nn34)C[C@@H]12
- Activity (NRK-52E [1]): Non-toxic

SMILES: CC(=O)O[C@H]1CC[C@@]2(C)C(=CC[C@@H]3[C@@H]2CC[C@]2(C)c4c(cnc5nc6ccc(Cl)cc6n45)C[C@@H]32)C1
- Activity (NRK-52E [1]): Non-toxic

SMILES: CC(=O)O[C@H]1CC[C@@]2(C)C(=CC[C@@H]3[C@@H]2CC[C@]2(C)c4c(cnc5nc6ccccc6n45)C[C@@H]32)C1
- Activity (NRK-52E [1]): Non-toxic

- IC50 [2]: 2.35 nM
SMILES: Cc1ccc([C@@H]2O[C@H](CO)[C@@H](O)[C@H](O)[C@H]2O)cc1Cc1ccc(-c2ccc(F)cc2)s1 [CANAGLIFLOZIN ANHYDROUS]

- inhibition [3]: inactive
SMILES: COc1cccc2nn3c4c(cnc3c12)C[C@H]1[C@@H]2CC=C3C[C@@H](O)CC[C@]3(C)[C@H]2CC[C@]41C
- Activity (NRK-52E [1]): Non-toxic

- inhibition [3]: inactive
SMILES: COc1cccc2nn3c4c(cnc3c12)C[C@H]1[C@@H]2CC=C3C[C@@H](OC(C)=O)CC[C@]3(C)[C@H]2CC[C@]41C
- Activity (NRK-52E [1]): Non-toxic

SMILES: C[C@]12CC[C@H](O)CC1=CC[C@@H]1[C@@H]2CC[C@]2(C)c3c(cnc4nc5cc(Cl)ccc5n34)C[C@@H]12
- Activity (NRK-52E [1]): Non-toxic

SMILES: CC(=O)O[C@H]1CC[C@@]2(C)C(=CC[C@@H]3[C@@H]2CC[C@]2(C)c4c(cnc5cc(-c6ccccc6)nn45)C[C@@H]32)C1
- Activity (NRK-52E [1]): Non-toxic

SMILES: C[C@]12CC[C@H](O)CC1=CC[C@@H]1[C@@H]2CC[C@]2(C)c3c(cnc4cc(-c5ccc(Br)cc5)nn34)C[C@@H]12
- Activity (NRK-52E [1]): Non-toxic

- inhibition [3]: Active
- fold change (FC) [4]: 2
- IC50 [2]: 2.91 nM
- fold change (FC) [5]: 1.4
- Activity (Mitochondrial membrane): Active
SMILES: C[C@]12CC[C@H](O)CC1=CC[C@@H]1[C@@H]2CC[C@]2(C)c3c(cnc4nc5ccccc5n34)C[C@@H]12
- Activity (NRK-52E [1]): Non-toxic
- Activity (NRK-52E [6]): Active
- Activity (NRK-52E [7]): inactive
- inhibition (NRK-52E [8]): Active
- Activity (NRK-52E [9]): Active
- inhibition (NRK-52E [10]): Active
- Activity (NRK-52E [11]): Active
- Activity (NRK-52E [12]): Active
- inhibition (NRK-52E [13]): Active
- inhibition (NRK-52E [14]): Active
- inhibition (NRK-52E [15]): Active; Significant Decrease Observed
- Activity (NRK-52E [16]): Active

SMILES: CC(=O)O[C@H]1CC[C@@]2(C)C(=CC[C@@H]3[C@@H]2CC[C@]2(C)c4c(cnc5nc6c(Cl)cccc6n45)C[C@@H]32)C1
- Activity (NRK-52E [1]): Non-toxic

SMILES: CC(=O)O[C@H]1CC[C@@]2(C)C(=CC[C@@H]3[C@@H]2CC[C@]2(C)c4c(cnc5c(C#N)cnn45)C[C@@H]32)C1
- Activity (NRK-52E [1]): Non-toxic

SMILES: CC(=O)O[C@H]1CC[C@@]2(C)C(=CC[C@@H]3[C@@H]2CC[C@]2(C)c4c(cnc5nc6cc(Cl)ccc6n45)C[C@@H]32)C1
- Activity (NRK-52E [1]): Non-toxic

SMILES: CC(=O)O[C@H]1CC[C@@]2(C)C(=CC[C@@H]3[C@@H]2CC[C@]2(C)c4c(cnc5cc(-c6ccc(Br)cc6)nn45)C[C@@H]32)C1
- Activity (NRK-52E [1]): Non-toxic

SMILES: CC(=O)O[C@H]1CC[C@@]2(C)C(=CC[C@@H]3[C@@H]2CC[C@]2(C)c4c(cnc5cc(-c6ccc(Cl)cc6)nn45)C[C@@H]32)C1
- Activity (NRK-52E [1]): Non-toxic
